Most compounds without a hit are left out; they make up all but 2.7% or so of the library.
SIRT5 inh: sirtuin-5 (human) deacylase inhibition | actives 1.1% (n = 330,000) | inhibition, % at 15 µM | Purified SirT5, succinyl-peptide AMC, trypsin-coupled fluorescence; in the data active means inhibition above about 15%
S100A4 inh HTS: S100A4-myosin IIA interaction inhibition. S100A4/TAMRA-MyoIIA peptide fluorescence polarization. AID 652163. P26447. actives 0.14% (n = 360,000). inhibition, % at 10.7 µM;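 active means mean inhibition of at least 70% across replicates, with every replicate also reaching that level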
Target sequence (P26447 whole entry, looked up): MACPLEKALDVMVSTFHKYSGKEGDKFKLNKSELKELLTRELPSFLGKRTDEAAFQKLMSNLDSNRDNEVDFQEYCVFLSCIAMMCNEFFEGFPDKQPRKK
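Compound dosing: one dose per compound; test system: human S100A4 monomer with TAMRA-labelled myosin IIA peptide; probe or stimulus: TAMRA-labelled myosin IIA heavy-chain peptide probe, 5 nM; medium: HEPES buffer with Ca2+, pH 7.2; schedule: 5 min incubation before reading; benchmarks: neutral control DMSO, positive control TFP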
CaV13 FRET inh: Disruptors of the CACNA1D IQ motif to Ca2+-dependent inactivation inhibitor domain association, primary screening, Förster resonance energy transfer in intact living …. inhibition, % at 12.3 µM. HEK cells, CFP/YFP FRET ICDI-IQ, plate reader, 10 min; percent FRET-ratio fall versus neutral wells. actives 0.098% (n = 340,000). AID 743397;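 active means mean replicate inhibition of at least 30% and at least 1% of replicates passing that level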;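 further: 0% = median of the neutral control wells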
MLL AF4-AF9 inh: inhibitors of human MLL-AF4/AF9 interaction; P42568; AlphaScreen, biotin-AF4 peptide binding to FLAG-AF9; inhibition, % at 10 µM; actives 0.47% (n = 350,000);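 active means every replicate reaching a set inhibition limit, whatever the replicate mean, cut at about 25% in these data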;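 further: 0% = plate neutral control median and 100% = total signal loss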
Target sequence (P42568 whole entry, looked up): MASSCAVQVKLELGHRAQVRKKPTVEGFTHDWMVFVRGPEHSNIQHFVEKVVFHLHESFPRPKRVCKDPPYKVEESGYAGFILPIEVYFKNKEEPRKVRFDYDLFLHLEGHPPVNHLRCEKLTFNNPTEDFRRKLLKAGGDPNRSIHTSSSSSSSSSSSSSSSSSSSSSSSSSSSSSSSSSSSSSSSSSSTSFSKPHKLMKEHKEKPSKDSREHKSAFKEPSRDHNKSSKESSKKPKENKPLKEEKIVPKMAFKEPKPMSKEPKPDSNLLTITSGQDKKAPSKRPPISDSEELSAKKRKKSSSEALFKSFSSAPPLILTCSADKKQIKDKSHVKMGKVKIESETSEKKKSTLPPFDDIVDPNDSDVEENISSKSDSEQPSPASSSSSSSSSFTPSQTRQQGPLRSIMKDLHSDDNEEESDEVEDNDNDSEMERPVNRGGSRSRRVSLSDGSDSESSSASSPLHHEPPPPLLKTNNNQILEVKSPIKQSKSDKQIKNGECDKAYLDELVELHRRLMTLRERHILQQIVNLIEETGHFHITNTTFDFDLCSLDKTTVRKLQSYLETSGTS
DENV2 CPE rescue: inhibitors of DENV2 cytopathic effect; DENV2-infected cells, cytopathic effect rescue, plate reader; CPE inhibition, % at 9.99 µM; actives 1.7% (n = 350,000); in the data active means CPE inhibition above about 20%, passing the limit was not always enough; tested in BHK-21 cells;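 further: 0% = median of neutral control wells and 100% = median of positive control wells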
Starred values were filed as active, the others as inactive.

What do the screens show for `CO[C@H]1CN(C)C(=O)c2ccc(NC(=O)c3ccccc3)cc2OC[C@@H](C)N(C(=O)CN(C)C)C[C@@H]1C`?
SIRT5 inh: 0; S100A4 inh HTS: 4; MLL AF4-AF9 inh: -4; DENV2 CPE rescue: 28*

What do the screens show for `CN(C)CC(=O)Nc1ccc2c(c1)[C@H]1C[C@H](CC(=O)NCc3ccc(Cl)cc3)O[C@@H](CO)[C@H]1O2`?
SIRT5 inh: 3; S100A4 inh HTS: 2; MLL AF4-AF9 inh: 1; DENV2 CPE rescue: -3

How did CCCN(C)C[C@@H]1Oc2cc(C#CC3(O)CCCC3)ccc2S(=O)(=O)N([C@H](C)CO)C[C@@H]1C do in these assays?
SIRT5 inh: 6.2*; S100A4 inh HTS: -9; MLL AF4-AF9 inh: 2; DENV2 CPE rescue: 3

Results for COc1ccccc1N(CC(=O)N1CCCC1)S(=O)(=O)c1ccc(C)cc1 ?
SIRT5 inh: 1; S100A4 inh HTS: 3; CaV13 FRET inh: -4; MLL AF4-AF9 inh: 1; DENV2 CPE rescue: 54*

Results for CC=Cc1ccc2n(c1=O)C[C@@H]1[C@@H](CO)[C@H](C(=O)NCc3ccc4c(c3)OCO4)[C@H]2N1C(C)=O (mixture of isomers) ?
SIRT5 inh: 5; S100A4 inh HTS: 125*; MLL AF4-AF9 inh: -3; DENV2 CPE rescue: -5

What do the screens show for `COc1cccc(/C=C2\SC(=S)N(CC(=O)N(C)C3CCS(=O)(=O)C3)C2=O)c1` (configuration not stated)?
SIRT5 inh: 1; S100A4 inh HTS: -4; CaV13 FRET inh: -16; MLL AF4-AF9 inh: 12; DENV2 CPE rescue: 3

Results for CCCN1C(=O)c2cc(C(=O)NC3CCCCCC3)ccc2C1O (configuration not stated) ?
S100A4 inh HTS: -5; CaV13 FRET inh: -2; MLL AF4-AF9 inh: 0; DENV2 CPE rescue: -2

What do the screens show for `N#Cc1ccc(NC(=S)/N=C(\N)c2ccccc2)cc1`?
SIRT5 inh: -7; S100A4 inh HTS: -1; CaV13 FRET inh: -8; MLL AF4-AF9 inh: 2; DENV2 CPE rescue: -9

What do the screens show for `CC(C)NC(=O)N(C)C[C@H]1OCCCC[C@H](C)Oc2ccc(NS(=O)(=O)c3cn(C)cn3)cc2C(=O)N([C@@H](C)CO)C[C@H]1C`?
SIRT5 inh: 0; S100A4 inh HTS: -23; MLL AF4-AF9 inh: 1; DENV2 CPE rescue: -1

What do the screens show for `Cn1cnc(S(=O)(=O)N2CCCCN3[C@H](CO)[C@@H](c4ccc(-c5ccccc5)cc4)[C@H]3C2)c1`?
SIRT5 inh: 0; S100A4 inh HTS: 6; MLL AF4-AF9 inh: -2; DENV2 CPE rescue: 26*

How did CCC(=O)N1CC(=O)N2[C@H](CO)[C@H](c3ccc(C#Cc4cccc(OC)c4)cc3)[C@@H]2C1 do in these assays?
SIRT5 inh: 1; S100A4 inh HTS: 9; MLL AF4-AF9 inh: -2; DENV2 CPE rescue: 7

How did CC(C)CC#Cc1ccc2c(c1)O[C@H](CN(C)Cc1cncnc1)[C@@H](C)CN([C@H](C)CO)S2(=O)=O do in these assays?
SIRT5 inh: 3; S100A4 inh HTS: inconclusive; MLL AF4-AF9 inh: 8; DENV2 CPE rescue: 58*

What do the screens show for `CO[C@@H]1CN(C)C(=O)c2ccc(NC(=O)Nc3c(C)noc3C)cc2OC[C@H](C)N(CCC(F)(F)F)C[C@H]1C`?
SIRT5 inh: 4; S100A4 inh HTS: -24; MLL AF4-AF9 inh: -3; DENV2 CPE rescue: 37*

How did CC(=O)N1CC2(C1)[C@H](c1ccccc1)[C@@H](CO)N2C(=O)c1cnccn1 do in these assays?
SIRT5 inh: -1; S100A4 inh HTS: 6; MLL AF4-AF9 inh: -4; DENV2 CPE rescue: 1

What do the screens show for `COc1ccc2c3c(n(C)c2c1)[C@@H](CO)N(Cc1cccc(Cl)c1)CC31CN(C(C)=O)C1`?
S100A4 inh HTS: 13; MLL AF4-AF9 inh: 1; DENV2 CPE rescue: -2

What do the screens show for `CC(C)C#Cc1cnc2c(c1)C(=O)N([C@@H](C)CO)C[C@@H](C)[C@@H](CN(C)C(=O)Nc1ccccc1)O2`?
SIRT5 inh: -2; S100A4 inh HTS: 12; MLL AF4-AF9 inh: -1; DENV2 CPE rescue: 4

How did CO[C@H]1CN(C)C(=O)c2ccc(NC(=O)Nc3cccc(F)c3)cc2OC[C@@H](C)N(C(=O)Nc2c(C)noc2C)C[C@@H]1C do in these assays?
S100A4 inh HTS: 2; MLL AF4-AF9 inh: 1; DENV2 CPE rescue: 25*

What do the screens show for `COC(=O)c1cc(S(=O)(=O)NCc2ccc(Br)cc2)c[nH]1`?
SIRT5 inh: 22*; S100A4 inh HTS: -7; CaV13 FRET inh: -6; MLL AF4-AF9 inh: 2; DENV2 CPE rescue: 2

How did O=C(Nc1ccccc1F)N1CC(=O)N2[C@H](CO)[C@H](c3ccc(C#CC4CC4)cc3)[C@H]2C1 do in these assays?
SIRT5 inh: 1; S100A4 inh HTS: 1; MLL AF4-AF9 inh: -1; DENV2 CPE rescue: 7

How did NCC[C@H]1CC[C@H](NC(=O)CCN2CCCCC2)[C@@H](CO)O1 do in these assays?
SIRT5 inh: -3; S100A4 inh HTS: -3; MLL AF4-AF9 inh: 28*; DENV2 CPE rescue: 5

How did CCC(C(=O)Nc1c(C)cccc1C)n1c(-c2cnc(C)cn2)nc2ccccc21 (configuration not stated) do in these assays?
SIRT5 inh: 5; S100A4 inh HTS: 6; CaV13 FRET inh: -15; DENV2 CPE rescue: 3

What do the screens show for `CCN(CC)CCNC(=O)c1sc2nc(-c3ccccc3)cn2c1C`?
SIRT5 inh: 3; S100A4 inh HTS: -2; CaV13 FRET inh: 48*; MLL AF4-AF9 inh: 2; DENV2 CPE rescue: -2

How did COC(=O)[C@H]1CN(C(=O)c2ccccc2)C(=O)N1 do in these assays?
S100A4 inh HTS: 0; CaV13 FRET inh: -4; MLL AF4-AF9 inh: 0; DENV2 CPE rescue: 25*

How did Cc1noc(C)c1S(=O)(=O)Nc1ccc2c(c1)C(=O)N([C@H](C)CO)C[C@H](C)[C@H](CN(C)Cc1ccc(C(=O)O)cc1)OCCCC[C@H](C)O2 do in these assays?
SIRT5 inh: 7; S100A4 inh HTS: -22; MLL AF4-AF9 inh: -12; DENV2 CPE rescue: -3

Results for C[C@@H]1CN([C@H](C)CO)C(=O)c2cccc(NC(=O)Nc3ccc(C(F)(F)F)cc3)c2O[C@@H]1CN(C)Cc1ccc(-c2ccccc2)cc1 ?
SIRT5 inh: 103*; S100A4 inh HTS: 1; MLL AF4-AF9 inh: 0; DENV2 CPE rescue: inconclusive

How did COc1ccc(NC(=O)Nc2ccc3c(c2)C(=O)N([C@@H](C)CO)C[C@@H](C)[C@H](CN(C)C(=O)Nc2ccccc2)OCCCC[C@H](C)O3)cc1 do in these assays?
SIRT5 inh: 8; S100A4 inh HTS: 1; MLL AF4-AF9 inh: -10; DENV2 CPE rescue: -3

Results for O=C(NCC[C@@H]1CC[C@@H](NS(=O)(=O)c2cccc(F)c2)[C@H](CO)O1)c1cnccn1 ?
SIRT5 inh: 0; S100A4 inh HTS: 3; MLL AF4-AF9 inh: -1; DENV2 CPE rescue: 8

How did Cc1ccc(S(=O)(=O)N(C)C[C@H]2Oc3ccc(NC(=O)C4CC4)cc3CC(=O)N([C@@H](C)CO)C[C@H]2C)cc1 do in these assays?
SIRT5 inh: 0; S100A4 inh HTS: -4; MLL AF4-AF9 inh: 0; DENV2 CPE rescue: 17

Results for C[C@@H]1CN([C@H](C)CO)S(=O)(=O)c2ccc(-c3cccnc3)cc2O[C@H]1CN(C)C(=O)NC1CCCC1 ?
SIRT5 inh: 1; S100A4 inh HTS: -6; MLL AF4-AF9 inh: 3

What do the screens show for `O=C(O)C(Cc1ccccc1)N1C(=O)/C(=C/C=C/c2ccco2)SC1=S` (configuration not stated)?
SIRT5 inh: 45*; S100A4 inh HTS: -86; CaV13 FRET inh: -7; MLL AF4-AF9 inh: 0; DENV2 CPE rescue: 6

Screening data from PubChem BioAssay.
